Consider nine compounds from ChEMBL document CHEMBL1127633, “Cyclic beta-casomorphin analogues with mixed mu agonist/delta antagonist properties: synthesis, pharmacological characterization, and conformational aspects” (J Med Chem, 1994).

Residues, ends and D or L forms follow the SMILES beside them.

The species named for one experiment is Cavia porcellus. Nature of the experiment: In vitro inhibition of electrically evoked contractions of the guinea pig ileum (GPI). The format is functional. In short, it runs like this: (§1)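 Electrically evoked contractions of isolated tissue preparations. Each preparation had its own log dose-response curve with [Leu5]enkephalin as standard. Test IC50 values were normalized to that standard. Mean of three to six determinations ± SEM. Partial agonists are reported as % maximal inhibition of contraction at high concentrations.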

The next experiment concerns the target Mu-type opioid receptor (Rattus norvegicus, UniProt P33535). Kind of experiment: Binding affinity for mu opioid receptors by displacement of [3H]-DAMGO from rat brain membrane binding site. A general note: Displacement assays read how much labelled ligand stays bound in the presence of the test substance.
Experiment [1] addresses Delta-type opioid receptor (Rattus norvegicus, UniProt P33533). Kind of experiment: Binding affinity for delta opioid receptors was determined by displacement of [3H]DSLET from rat brain membrane binding site. The method, boiled down: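 Rat brain membranes incubated 2 h at 0 °C with 0.78 nM [3H]DSLET. IC50 read from dose-displacement curves. […] Mean of three to six determinations ± SEM.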

The species named for a further experiment is Mus musculus. Nature of the experiment: In vitro inhibition of electrically evoked contractions of the mouse vas deferens (MVD). It counts as functional. In short, it runs like this: as §1

Sequence of Delta-type opioid receptor (P33533 whole entry): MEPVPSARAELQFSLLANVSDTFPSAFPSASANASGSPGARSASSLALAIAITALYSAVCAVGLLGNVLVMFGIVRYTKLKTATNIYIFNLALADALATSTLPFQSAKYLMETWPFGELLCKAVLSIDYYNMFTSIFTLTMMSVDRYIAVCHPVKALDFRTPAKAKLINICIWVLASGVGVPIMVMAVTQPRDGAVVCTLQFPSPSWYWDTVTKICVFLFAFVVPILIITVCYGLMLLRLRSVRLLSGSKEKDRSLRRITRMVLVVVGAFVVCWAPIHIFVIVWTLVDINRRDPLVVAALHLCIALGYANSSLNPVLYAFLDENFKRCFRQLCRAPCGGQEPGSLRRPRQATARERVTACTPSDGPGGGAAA
Sequence of Mu-type opioid receptor (P33535 whole entry): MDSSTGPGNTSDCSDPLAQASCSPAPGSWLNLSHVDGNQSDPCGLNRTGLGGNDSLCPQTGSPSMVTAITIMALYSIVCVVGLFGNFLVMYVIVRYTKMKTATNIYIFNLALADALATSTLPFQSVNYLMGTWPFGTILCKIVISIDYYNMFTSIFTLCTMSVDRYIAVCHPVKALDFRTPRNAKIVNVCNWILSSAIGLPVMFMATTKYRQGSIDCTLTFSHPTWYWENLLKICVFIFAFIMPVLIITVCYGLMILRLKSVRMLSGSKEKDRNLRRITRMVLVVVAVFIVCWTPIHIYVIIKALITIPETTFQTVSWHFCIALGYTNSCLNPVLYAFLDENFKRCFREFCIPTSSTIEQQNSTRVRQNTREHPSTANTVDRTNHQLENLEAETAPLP

With `N[C@@H](Cc1ccc(O)cc1)C(=O)N[C@@H]1CCCNC(=O)CNC(=O)[C@H]2CCCN2C(=O)[C@H](Cc2c[nH]c3ccccc23)NC1=O`, the IC50 (in general, the concentration needed to halve the response being measured) is 27.5 nM in the experiment filed under Cavia porcellus and 16.1 nM in the experiment listed under Mus musculus. In addition, the Ki (commonly the dissociation constant of the complex between target and ligand, obtained from inhibition or displacement) at Mu-type opioid receptor is 2.09 nM; in experiment [1], 10.3 nM.
As to `N[C@@H](Cc1ccc(O)cc1)C(=O)N[C@@H]1CCCNC(=O)[C@H]2CCCN2C(=O)[C@H](Cc2ccc3ccccc3c2)NC1=O`, the IC50 is 11.8 nM in the experiment filed under Cavia porcellus and 32.2 nM in the experiment listed under Mus musculus. Moreover, the figures for the inhibition constant (Ki) (on Mu-type opioid receptor; in experiment [1]) were 2.74 nM and 28.3 nM, respectively.
The corresponding values for `N[C@@H](Cc1ccc(O)cc1)C(=O)N[C@@H]1CCCNC(=O)CNC(=O)[C@H]2CCCN2C(=O)[C@H](Cc2cccc3ccccc23)NC1=O` are 14.9 nM, 29.9 nM, 3.42 nM and 23.6 nM.
In the experiment filed under Cavia porcellus, `N[C@@H](Cc1ccc(O)cc1)C(=O)N[C@@H]1CCCNC(=O)CNC(=O)[C@H]2CCCN2C(=O)[C@H](Cc2ccc3ccccc3c2)NC1=O` yielded an IC50 of 384 nM.
As to `N[C@@H](Cc1ccc(O)cc1)C(=O)N[C@@H]1CCNC(=O)CNC(=O)[C@H]2CCCN2C(=O)[C@H](Cc2ccc3ccccc3c2)NC1=O`, the values for the IC50 in the experiment listed under Cavia porcellus and in the experiment filed under Mus musculus were 353 nM and 1000 nM, respectively. Also, the Ki on Mu-type opioid receptor was 6.41 nM; in experiment [1], 70.8 nM.
The corresponding values for `N[C@@H](Cc1ccc(O)cc1)C(=O)N[C@@H]1CCCNC(=O)CNC(=O)[C@H]2CCCN2C(=O)[C@H](Cc2ccccc2)NC1=O` are 2.14 nM, 4.98 nM, 0.881 nM and 13.2 nM.
`N[C@@H](Cc1ccc(O)cc1)C(=O)NC1CCCNC(=O)CNC(=O)[C@@H]2CCCN2C(=O)[C@H](Cc2ccc3ccccc3c2)NC1=O` (single isomer, unassigned): the IC50 in the experiment listed under Cavia porcellus turned out to be 1220 nM; in the experiment listed under Mus musculus it was 10000 nM. In addition, the Ki on Mu-type opioid receptor was 81.3 nM; in experiment [1] it was 2140 nM.
In turn, `NC(=O)[C@H](Cc1ccccc1)NC(=O)[C@H](Cc1ccccc1)NC(=O)[C@@H]1Cc2ccccc2CN1C(=O)[C@@H](N)Cc1ccc(O)cc1` (HELM PEPTIDE1{Y.[Tic].F.F.[am]}$$$$V2.0) yielded an IC50 in the experiment listed under Cavia porcellus of 1700 nM.
On to `N[C@@H](Cc1ccc(O)cc1)C(=O)NC1CCCNC(=O)CNC(=O)[C@@H]2CCCN2C(=O)[C@H](Cc2ccccc2)NC1=O` (single isomer, unassigned), for which the IC50 in the experiment filed under Cavia porcellus came out at 13.4 nM; in the experiment filed under Mus musculus it was 69.9 nM. In addition, the Ki on Mu-type opioid receptor was determined as 3.99 nM; in experiment [1], 1280 nM.
